# Reference: PubChem BioAssay
# Several values for one entry are separate records, joined by “and”; a condition that tells them apart may be missing. Equal entries are not always repeated. Activity calls are given as the source filed them.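 How the source made its calls, unless noted: active means viability loss from added drug above about 55%, and viability with drug at most 40%, in both replicates (limit read from the data, passing the limit was not always enough); inconclusive means both conditions met in only one replicate; inactive means neither replicate meets both conditions.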
# Key:
# [1] = reduced viability of SK-BR-3 breast cancer cells – cell-based, 24 h, human, pilot screen (AID 572;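 active means viability at or below 10% of carrier control in both of two separate runs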;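 further: compound exposure lasted between 18 and 24 h rather than exactly 24 h; 100% = carrier-treated control wells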); details: SK-BR-3 viability, CellTiter-Glo luminescence, at 10 µM, stronger effect = lower value
# [2] = HUVEC growth inhibition – cell-based, human, primary screen (AID 575;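 active means viability at or below 30% in both replicate assays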;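 further: 100% = median of untreated cell wells with 0.1% DMSO on each plate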); details: HUVEC proliferation, CellTiter-Glo luminescence, 72 h; at 10 µM; stronger effect = lower value
# Outline: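 System – primary HUVEC, no more than 12 passages · Medium – Low-serum (2% FBS) EBM, supplemented · Times – 72 h exposure, 37 °C, 5% CO2, 30 min RT equilibration · Measured by – luminescent ATP assay · Read-out – % viability relative to median vehicle-well signal on each plate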
# [3] = H69AR cell proliferation blockers – human, duplicate replicates, primary screen (AID 580;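 active means viability at or under a set limit in both replicates, limit being median viability minus 3 SD, cut at about 48% in these data, passing the limit was not always enough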;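 further: 100% = mean luminescence of untreated wells and 0% = no signal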); details: H69AR lung tumor cells viability, ATP luminescence, 72 h; at 10 µM; stronger effect = lower value
# [4] = MRP1 drug-resistance reversers in H69AR cells – cell-based, doxorubicin co-treatment, pilot screen (AID 601); details: CellTiter-Glo, 72 h, at 10 µM; for differential viability (reversal): stronger effect = higher value
# [5] = yeast transport mutant growth inhibition pilot in 384-well plates, post-Golgi transport modulator project (AID 636; in the data active means inhibition above about 31%); details: absorbance 615 nm, about 18 h, stronger effect = higher value
# [6] = growth suppression of yeast trafficking mutant, preliminary HTS, modulators of trafficking downstream of Golgi apparatus project, 1536-format plate, OD 615 nm (AID 637; in the data active means inhibition above about 30%); details: yeast transport mutant growth, absorbance 615 nm, 18 h; stronger effect = higher value
# [7] = H69AR cells + 2 uM doxorubicin, measured here: viability with 2 uM doxorubicin, stronger effect = lower value
# [8] = H69AR cells, compound alone cytotoxicity
Compound,viability [1],viability [2],viability [3],differential viability (reversal) ([4]; H69AR cells + 2 uM doxorubicin),"viability [4, 7]","viability [4, 8]",inhibition [5],inhibition [6]
Cc1ccc(NC(=O)CSc2nnc(-c3ccc(S(=O)(=O)N4CCOCC4)cc3)n2C)cc1,102% (inactive),104% (inactive),98.4% (inactive),3.83% (inactive),94.6%,98.4%,-3.33% (inactive),-1.64% (inactive)
O=C(NCC1CCCO1)C1CCC(CNS(=O)(=O)c2ccccc2)CC1 (stereo unspecified),101% (inactive),81.6% (inactive),90.3% (inactive),5.42% (inactive),84.8%,90.3%,1.95% (inactive),-1.31% (inactive)
COc1ccc(OC)c(NS(=O)(=O)Cc2ccccc2)c1,63% (inactive),102% (inactive),97.5% (inactive),-14.4% (inactive),112%,97.5%,-7.81% (inactive),1.64% (inactive)
CCCCCc1c(C)nc(SCC(=O)O)[nH]c1=O,108% (inactive),108% (inactive),111% (inactive),14% (inactive),97.1%,111%,1.23% (inactive),-3.39% (inactive)
O=C(Nc1ccccn1)N1CCOCC1,123% (inactive),110% (inactive),95.5% (inactive),6.42% (inactive),89.1%,95.5%,-7.3% (inactive),-5.45% (inactive)
COc1cccc(N2CCN(CC(=O)c3c[nH]c4ccc(OC)cc34)CC2C)c1 (stereo unspecified),104% (inactive),83.9% (inactive),70.4% (inactive),-11.7% (inactive),82.1%,70.4%,-5.33% (inactive),-1.45% (inactive)
C=CCN(CC=C)C(=O)c1ccncc1,115% (inactive),92.8% (inactive),102% (inactive),-2.84% (inactive),104%,102%,0.68% (inactive),-4.84% (inactive)
Nn1c(SCC(=O)NC2CCCCC2)nnc1-c1ccc(Cl)cc1,89% (inactive),104% (inactive),91.6% (inactive),8.96% (inactive),82.7%,91.6%,-6.16% (inactive),3.71% (inactive)
Nc1cccc(C(=O)O)c1,129% (inactive),98.2% (inactive),94.8% (inactive),7.12% (inactive),87.7%,94.8%,1.82% (inactive),0.33% (inactive)
O=C(NC(C(=O)c1ccccc1)N1CCOCC1)c1cccs1 (stereo unspecified),87% (inactive),100% (inactive),96% (inactive),15% (inactive),81%,96%,-1.22% (inactive),-4.36% (inactive)
OCC(O)CN1CCN(c2ccccc2)CC1 (stereo unspecified),119% (inactive),100% (inactive),92.9% (inactive),-1.6% (inactive),94.5%,92.9%,1.95% (inactive),3.83% (inactive)
CCOC(=O)CSC1=C(C#N)C(c2ccc3c(c2)OCO3)CC(=O)N1 (stereo unspecified),90% (inactive),73.1% (inactive),13.1% (active),-52.4% (inactive),65.5%,13.1%,-5.41% (inactive),-2.36% (inactive)
COc1ccccc1N1CCN(C(CNS(=O)(=O)c2cc(F)ccc2F)c2cccnc2)CC1 (stereo unspecified),95% (inactive),110% (inactive),92.8% (inactive),2.69% (inactive),90.2%,92.8%,-2.97% (inactive),4% (inactive)
Cc1ccc(N(CC2=NCCN2)c2cccc(O)c2)cc1,85% (inactive) and 113% (inactive),84.3% (inactive) and 64.3% (inactive),98.5% (inactive) and 92.6% (inactive),-1.66% (inactive) and 11.9% (inactive),100% and 80.7%,98.5% and 92.6%,-1.43% (inactive) and 1.17% (inactive),-3.17% (inactive) and 0.5% (inactive)
CN1CCN(C(=O)c2ccc3c(=O)n(CCc4ccccc4)c(=S)[nH]c3c2)CC1,102% (inactive),66.2% (inactive),81.6% (inactive),25.3% (inactive),56.3%,81.6%,-1.95% (inactive),-2.46% (inactive)
Cc1c(OCC(F)(F)F)ccnc1CS(=O)c1nc2ccccc2[nH]1 (stereo unspecified),99% (inactive),100% (inactive),93.8% (inactive),4.31% (inactive),89.5%,93.8%,-1.69% (inactive),4.33% (inactive)
CCCCCCn1c(CN2CCCC(C)C2)nc2c1c(=O)n(C)c(=O)n2C (stereo unspecified),57% (inactive),111% (inactive),101% (inactive),7.51% (inactive),93.1%,101%,-7.12% (inactive),2.36% (inactive)
Cc1cc(S(=O)(=O)N2CCN(c3ncccn3)CC2)ccc1-n1cnnn1,94% (inactive),120% (inactive),97.1% (inactive),3.36% (inactive),93.7%,97.1%,-2.8% (inactive),-0.73% (inactive)
N#CC1=C(N)OC2=C(CCC/C2=C/c2ccoc2)C1c1ccoc1 (stereo unspecified),87% (inactive),99.1% (inactive),80.8% (inactive),2.94% (inactive),77.9%,80.8%,-5.95% (inactive),0.18% (inactive)

Compound,viability [1],viability [2],viability [3],differential viability (reversal) ([4]; H69AR cells + 2 uM doxorubicin),"viability [4, 7]","viability [4, 8]",inhibition [5],inhibition [6]
CCOc1nc(NCCC2=CCCCC2)nc(N2CCOCC2)n1,102% (inactive),95.8% (inactive),96.7% (inactive),14.6% (inactive),82.1%,96.7%,-3.33% (inactive),1.64% (inactive)
CCOC(=O)C1CCN(CC(=O)c2c(C)[nH]c3ccccc23)CC1,100% (inactive),112% (inactive),92.6% (inactive),0.74% (inactive),91.9%,92.6%,-0.67% (inactive),-2.73% (inactive)
O=C(CN(Cc1ccc(F)cc1)C(=O)c1ccco1)NCc1ccc(F)cc1,104% (inactive),112% (inactive),94.1% (inactive),18.5% (inactive),75.6%,94.1%,-8% (inactive),-6.91% (inactive)
CC(C)OC(=O)C(C)(C)Oc1ccc(C(=O)c2ccc(Cl)cc2)cc1,88% (inactive),90.1% (inactive),103% (inactive),8.95% (inactive),94.5%,103%,0.78% (inactive),-7.67% (inactive)
O=C(O)CCCc1ccccc1,97% (inactive),91.8% (inactive),98% (inactive),1.58% (inactive),96.4%,98%,-0.91% (inactive),8% (inactive)
CCOCCCN(Cc1cc2cc(C)cc(C)c2[nH]c1=O)C(=O)N(CC)CC,58% (inactive),116% (inactive),82% (inactive),-2.52% (inactive),84.5%,82%,0.93% (inactive),10% (inactive)
CC1Oc2ccccc2N(Cc2ccccc2Cl)C1=O (stereo unspecified),77% (inactive),110% (inactive),89.1% (inactive),11.3% (inactive),77.8%,89.1%,-5.34% (inactive),2% (inactive)
CN(c1ccccc1C(=O)NCC1CCCO1)S(C)(=O)=O (stereo unspecified),67% (inactive),103% (inactive),101% (inactive),11.2% (inactive),90%,101%,-4.11% (inactive),2.36% (inactive)
CCOC(=O)c1c(-c2ccc(C)o2)csc1NC(=O)CN1CCN(CC)CC1,87% (inactive),88.6% (inactive),80.2% (inactive),-6.44% (inactive),86.7%,80.2%,-7.53% (inactive),4.18% (inactive)
Cc1cc2ccccc2c(=O)n1CC(=O)Nc1ccc2c(c1)OCO2,136% (inactive),86.6% (inactive),98.9% (inactive),5.25% (inactive),93.7%,98.9%,-2.34% (inactive),-7.05% (inactive)
CC(=O)OCC1=C(C(=O)O)N2C(=O)[C@@H](NC(=O)Cc3cccs3)[C@H]2SC1,141% (inactive),94.8% (inactive),94.2% (inactive),3.98% (inactive),90.2%,94.2%,-4.81% (inactive),8.5% (inactive)
NS(=O)(=O)c1cc2c(cc1Cl)NCNS2(=O)=O,73% (inactive),97.2% (inactive),91.3% (inactive),-5.11% (inactive),96.4%,91.3%,0.65% (inactive),1.17% (inactive)
Cc1c(NC(=O)Cn2nc(C(=O)O)c3ccccc3c2=O)c(=O)n(-c2ccccc2)n1C,116% (inactive),102% (inactive),101% (inactive),0.425% (inactive),100%,101%,2.88% (inactive),-6.45% (inactive)
CCOc1ccccc1NC(=O)CSc1nnc2c(CC)c(C)nc(N)n12,104% (inactive),113% (inactive),96.3% (inactive),-3.08% (inactive),99.4%,96.3%,-5.81% (inactive),-0.91% (inactive)
CN(C)CCCOC(=O)CCc1ccccc1,95% (inactive),126% (inactive),96.3% (inactive),2.46% (inactive),93.9%,96.3%,-4.73% (inactive),-7.09% (inactive)
CCCC1(CCC)NC(=O)NC1=O,121% (inactive),94.7% (inactive),98.2% (inactive),0.09% (inactive),98.1%,98.2%,-0.26% (inactive),0.66% (inactive)
O=C(CSCc1ccc(F)cc1)NC1CCCC1,137% (inactive),108% (inactive),95.8% (inactive),13.6% (inactive),82.2%,95.8%,-3.9% (inactive),4.1% (inactive)
Cc1ccc(Cn2nnnc2CN2CCC(O)(c3ccccc3F)CC2)cc1,62% (inactive),92.6% (inactive),83.1% (inactive),-2.32% (inactive),85.4%,83.1%,-8.36% (inactive),-0.65% (inactive)
